These results are taken from ChEMBL document CHEMBL4152267, “Structure-based design of novel quinoxaline-2-carboxylic acids and analogues as Pim-1 inhibitors” (Eur J Med Chem, 2018).

Structures can show the parent of a compound that is named as a salt. A value given as a limit tells only on which side of the number the result lay.

Assay [1] deals with Serine/threonine-protein kinase pim-1 (Homo sapiens, UniProt P11309). Nature of the assay: Inhibition of recombinant human Pim1 expressed in bacterial expression system using histone H1 as substrate after 30 mins by ADP-Glo reagent based luminescence assay. Summed up: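 Recombinant human Pim-1 (bacterially expressed) with histone H1 at 0.8 µg/µL, 10 µM ATP, in 40 mM Tris pH 7.5, 20 mM MgCl₂ and 0.1 mg/mL BSA, for 30 min at 30 °C. ADP-Glo reagent stops the reaction (50 min, rt), then detection reagent is added (1 h, rt) and luminescence is read.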
Sequence of Serine/threonine-protein kinase pim-1 (P11309 whole entry): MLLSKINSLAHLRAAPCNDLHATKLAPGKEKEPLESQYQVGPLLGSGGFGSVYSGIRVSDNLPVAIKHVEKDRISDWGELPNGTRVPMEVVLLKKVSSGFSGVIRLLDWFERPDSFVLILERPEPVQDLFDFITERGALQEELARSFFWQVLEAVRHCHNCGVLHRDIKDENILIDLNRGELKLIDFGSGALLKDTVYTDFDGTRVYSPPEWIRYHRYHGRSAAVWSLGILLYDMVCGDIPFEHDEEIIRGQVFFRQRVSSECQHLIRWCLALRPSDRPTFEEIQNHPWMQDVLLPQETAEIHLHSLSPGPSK

The next assay deals with KU812 cell line. In words: Cytotoxicity against human KU812 cells assessed as reduction in cell viability after 48 hrs by MTT assay. The note with it: KU812, 48 h. Type of assay: functional, cell-based. In general terms: Formazan colour is commonly taken as a measure of viable cells.
Assay [2] concerns the target Glycogen synthase kinase-3 (Sus scrofa, UniProt B2LUN4+I6LNT8).
In the next assay the target is CDK2/Cyclin A2 (Homo sapiens, UniProt P24941). In words: Inhibition of human CDK2/CyclinA using histone H1 as substrate after 30 mins by ADP-Glo reagent based luminescence assay. The class given is protein-complex assay.
For assay [3], the target named is Dual specificity protein kinase CLK1 (Mus musculus, UniProt P22518).
Sequence of Dual specificity protein kinase CLK1 (P22518 whole entry): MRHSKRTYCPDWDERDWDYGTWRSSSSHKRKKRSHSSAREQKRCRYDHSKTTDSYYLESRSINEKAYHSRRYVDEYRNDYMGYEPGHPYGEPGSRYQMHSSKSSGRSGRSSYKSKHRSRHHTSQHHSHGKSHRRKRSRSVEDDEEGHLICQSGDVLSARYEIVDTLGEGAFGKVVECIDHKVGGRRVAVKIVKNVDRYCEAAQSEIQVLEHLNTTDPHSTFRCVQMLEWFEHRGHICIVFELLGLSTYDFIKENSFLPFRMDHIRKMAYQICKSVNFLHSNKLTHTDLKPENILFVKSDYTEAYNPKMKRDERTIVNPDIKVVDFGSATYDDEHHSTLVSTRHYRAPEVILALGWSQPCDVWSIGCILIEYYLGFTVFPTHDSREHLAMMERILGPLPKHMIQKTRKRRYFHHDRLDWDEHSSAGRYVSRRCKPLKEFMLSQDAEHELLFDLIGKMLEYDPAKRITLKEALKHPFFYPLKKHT
Assay [4] deals with T1, Serine/threonine-protein kinase haspin (Homo sapiens, UniProt Q8TF76).
T1 sequence (Q8TF76 whole entry): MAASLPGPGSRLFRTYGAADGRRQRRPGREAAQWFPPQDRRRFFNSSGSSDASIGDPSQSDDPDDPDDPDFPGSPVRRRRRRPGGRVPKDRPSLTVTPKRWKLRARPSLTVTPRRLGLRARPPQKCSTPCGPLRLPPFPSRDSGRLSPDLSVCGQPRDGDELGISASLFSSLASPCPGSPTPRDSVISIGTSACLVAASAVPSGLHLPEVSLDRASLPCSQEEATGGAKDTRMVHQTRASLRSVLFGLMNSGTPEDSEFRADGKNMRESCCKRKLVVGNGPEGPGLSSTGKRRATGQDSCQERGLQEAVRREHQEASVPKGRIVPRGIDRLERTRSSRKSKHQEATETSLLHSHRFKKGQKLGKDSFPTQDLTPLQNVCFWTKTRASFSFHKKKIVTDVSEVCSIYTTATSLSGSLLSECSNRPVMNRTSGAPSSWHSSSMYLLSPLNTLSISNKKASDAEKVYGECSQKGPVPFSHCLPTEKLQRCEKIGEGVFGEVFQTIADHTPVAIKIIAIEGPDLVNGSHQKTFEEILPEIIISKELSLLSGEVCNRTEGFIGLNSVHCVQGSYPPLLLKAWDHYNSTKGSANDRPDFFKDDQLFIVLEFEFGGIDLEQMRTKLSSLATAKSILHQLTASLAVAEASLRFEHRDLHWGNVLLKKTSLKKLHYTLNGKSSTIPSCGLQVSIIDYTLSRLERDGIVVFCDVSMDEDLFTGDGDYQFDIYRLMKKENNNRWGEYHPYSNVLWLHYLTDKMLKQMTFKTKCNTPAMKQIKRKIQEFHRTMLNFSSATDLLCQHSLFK
Nature of the assay: Inhibition of recombinant human haspin kinase domain (470 to 798 residues) expressed in bacterial expression system using histone H3 peptide as substrate after 30 mins by ADP-Glo reagent based luminescence assay. A general note: In ADP-Glo the light output rises with the ADP produced.

Another assay addresses CDK9/cyclin T1 (Homo sapiens, UniProt P50750). In words: Inhibition of recombinant human CDK9/CyclinT expressed in baculovirus infected Sf9 insect cells using YSPTSPSYSPTSPSYSPTSPSKKKK as substrate after 30 mins by ADP-Glo reagent based luminescence assay.
In assay [5] the target is Dual specificity tyrosine-phosphorylation-regulated kinase 1A (Rattus norvegicus, UniProt Q63470).

Sequence of CDK9/cyclin T1 (O60563 whole entry): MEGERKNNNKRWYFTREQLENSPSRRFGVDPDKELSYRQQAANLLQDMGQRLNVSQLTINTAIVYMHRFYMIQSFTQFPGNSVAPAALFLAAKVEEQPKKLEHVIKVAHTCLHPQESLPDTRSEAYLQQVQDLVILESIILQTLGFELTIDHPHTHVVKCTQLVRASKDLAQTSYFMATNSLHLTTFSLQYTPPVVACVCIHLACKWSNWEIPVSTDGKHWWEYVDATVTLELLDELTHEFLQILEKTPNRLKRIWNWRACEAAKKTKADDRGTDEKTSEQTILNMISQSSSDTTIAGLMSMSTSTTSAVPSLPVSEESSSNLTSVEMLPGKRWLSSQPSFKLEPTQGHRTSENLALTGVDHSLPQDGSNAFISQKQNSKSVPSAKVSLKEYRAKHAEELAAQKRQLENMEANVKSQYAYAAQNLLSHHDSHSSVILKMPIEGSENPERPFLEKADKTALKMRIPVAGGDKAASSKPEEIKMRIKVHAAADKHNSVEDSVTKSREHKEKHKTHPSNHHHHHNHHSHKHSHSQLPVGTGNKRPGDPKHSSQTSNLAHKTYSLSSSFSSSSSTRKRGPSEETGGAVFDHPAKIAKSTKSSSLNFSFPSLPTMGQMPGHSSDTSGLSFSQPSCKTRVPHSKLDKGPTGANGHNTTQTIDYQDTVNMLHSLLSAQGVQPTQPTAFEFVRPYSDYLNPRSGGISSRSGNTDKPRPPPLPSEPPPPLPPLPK
Sequence of CDK9/cyclin T1 (P50750 whole entry): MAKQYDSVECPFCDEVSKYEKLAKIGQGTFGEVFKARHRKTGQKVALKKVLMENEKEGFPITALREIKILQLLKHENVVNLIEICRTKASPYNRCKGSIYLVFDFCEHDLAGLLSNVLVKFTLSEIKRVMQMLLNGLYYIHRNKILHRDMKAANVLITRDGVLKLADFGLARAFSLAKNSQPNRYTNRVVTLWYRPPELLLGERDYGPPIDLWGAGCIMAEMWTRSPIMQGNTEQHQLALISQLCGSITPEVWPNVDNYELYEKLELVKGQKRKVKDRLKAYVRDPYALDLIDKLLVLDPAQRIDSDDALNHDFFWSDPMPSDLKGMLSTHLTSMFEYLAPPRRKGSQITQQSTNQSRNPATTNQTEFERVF

In the case of `CCOC(=O)c1nc2ccccc2nc1Nc1ccc2[nH]ccc2c1`, the half-maximal inhibitory concentration (IC50) in assay [1] is over 10 µM.

For the compound `O=C(O)c1nc2ccccc2nc1Nc1ccc2[nH]ccc2c1`, in assay [1], the half-maximal inhibitory concentration (IC50) is over 10 µM.

On to `Cc1ccc(NC(=O)c2ccc(CN3CCN(C)CC3)cc2)cc1Nc1nccc(-c2cccnc2)n1` [IMATINIB MESYLATE], for which the EC50 with KU812 cell line is 0.6 µM.

For the compound `CCOC(=O)c1nc2ccccc2nc1Nc1cccc(N2CCOCC2)c1`, the half-maximal inhibitory concentration (IC50) in assay [1] was over 10 µM.

Take `CCOC(=O)c1nc2ccccc2nc1Nc1ccccc1O`: in assay [1], the half-maximal inhibitory concentration (IC50) is over 10 µM.

Turning to `NC(=O)c1nc2ccccc2nc1Nc1cccc(N2CCOCC2)c1`, the half-maximal inhibitory concentration (IC50) in assay [1] is over 10 µM.

In the case of `CCOC(=O)c1nc2ccccc2nc1Nc1cccc(N)c1`, the 50% inhibitory concentration (IC50) in assay [1] is over 10 µM.

For the compound `CCOC(=O)c1nc2ccccc2nc1Nc1ccc(C2CCN(C)CC2)cc1`, the IC50 in assay [1] was over 10 µM.

Regarding `O=C(O)c1nc2ccccc2nc1Nc1cccc(O)c1`, the concentration for half-maximal inhibition (IC50) (in assay [2]; against CDK2/Cyclin A2; in assay [3]; in assay [4]; at CDK9/cyclin T1) was over 10 µM throughout. Besides, the EC50 in the assay with KU812 cell line amounted to 38.9 µM.

`O=C(O)c1nc2ccccc2nc1Nc1cccc(N2CCOCC2)c1`: the half-inhibitory concentration (IC50) was over 10 µM in assay [2]; 1.01 µM in assay [1]; over 10 µM against CDK2/Cyclin A2; over 10 µM in assay [3]; over 10 µM in assay [4]; over 10 µM on CDK9/cyclin T1. In addition, the IC50 in assay [5] was over 10 µM. The EC50 in the assay with KU812 cell line was found to be 57.3 µM.

As to `CCOC(=O)c1nc2ccccc2nc1Nc1cccc(O)c1`, the half-inhibitory concentration (IC50) in assay [1] was over 10 µM.

Consider `O=C(O)c1nc2ccccc2nc1Nc1ccccc1O`, for which the IC50 in assay [2] is over 10 µM; in assay [1] it was 0.76 µM; against CDK2/Cyclin A2, over 10 µM; in assay [3], over 10 µM; in assay [4] it was over 10 µM; on CDK9/cyclin T1, over 10 µM. In addition, the IC50 in assay [5] came out at 0.74 µM. The EC50 with KU812 cell line was 178 µM.

`CCOC(=O)c1nc2ccccc2nc1Nc1ccc(N)cc1`: the IC50 in assay [1] is over 10 µM.

In the case of `O=C(O)c1nc2ccccc2nc1Nc1ccc(O)cc1`, the IC50 is over 10 µM in assay [2]; 0.29 µM in assay [1]; over 10 µM on CDK2/Cyclin A2; over 10 µM in assay [3]; over 10 µM in assay [4]; over 10 µM at CDK9/cyclin T1. The compound further gave an IC50 in assay [5] of 0.098 µM. The concentration for a half-maximal effect (EC50) with KU812 cell line worked out at 41.7 µM.

As to `Nc1ccc(Nc2nc3ccccc3nc2C(=O)O)cc1`, the half-inhibitory concentration (IC50) in assay [1] was over 10 µM.

For `Nc1cccc(Nc2nc3ccccc3nc2C(=O)[O-])c1.[K+]`, the IC50 was over 10 µM in assay [2]; 2.8 µM in assay [1]; over 10 µM on CDK2/Cyclin A2; over 10 µM in assay [3]; over 10 µM in assay [4]; over 10 µM on CDK9/cyclin T1. Further, half-maximal inhibition in assay [5] (IC50) required 1.67 µM. Also, in the assay on KU812 cell line, the half-maximal effective concentration (EC50) was determined as 63.8 µM.

Regarding `CN1CCC(c2ccc(Nc3nc4ccccc4nc3C(=O)O)cc2)CC1`, the IC50 in assay [1] is over 10 µM.

Regarding `CCOC(=O)c1nc2ccccc2nc1Nc1ccc(O)cc1`, in assay [1], the half-inhibitory concentration (IC50) was over 10 µM.

Usually IC50 stands for the concentration needed to halve the response being measured. What is called EC50 is the concentration needed to bring the measured effect to its halfway point.
